According to paper PMC7530031 (Neuropharmacology, 2020):
Entries after “also recorded” stand apart in the source; their conditions may differ. Where two headings read alike, the source gives them in different places.

Assays:
[1] = tested on: GluN1/GluN3 receptors; conditions: ref Grand et al., 2018; cited from earlier work
[2] = biological target: human GluN1^FA,TL/GluN3A receptors (Homo sapiens, UniProt Q8TCU5); assay type: cell-based
[3] = biological target: human GluN1/GluN3A receptors (Homo sapiens, UniProt Q8TCU5); assay type: cell-based
Procedure, shortened: (§1)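 Xenopus oocyte two-electrode voltage clamp at −40 mV, 23°C. Human GluN1/GluN3A or rat GluN1–4a/GluN3B, with GluN1:GluN3 cRNA at 1:3. […] Concentration–response data normalized to responses without test compound, fitted by Hill equation for IC50, slope and residual minimum. Percent inhibition was 100×(1−Idrug/Icontrol) at fitted maximum. IC50 taken from mean log(IC50); 8–9 oocytes.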

[4] = biological target: rat GluN1/GluN3B receptors (rat GluN1–4a/GluN3B) (Rattus norvegicus, UniProt Q8VHN2); assay type: cell-based
Procedure, shortened: as §1

[5] = biological target: rat GluN1–4a^FA,TL/GluN3B receptors (Rattus norvegicus, UniProt P35439+Q8VHN2, F484A/T518L); assay type: cell-based
[6] = tested on: GluN1/GluN2 NMDA receptors (GluN1 co-expressed with GluN2A-D); test: Selectivity test in Xenopus oocytes: GluN1/GluN2 NMDA receptors; assay type: cell-based
[7] = tested on: GluA1–4 AMPA receptors; test: Selectivity test in Xenopus oocytes: AMPA receptors; assay type: cell-based, rat, human; conditions: 20 μM; 100 μM glutamate
[8] = tested on: GluK1–2 and GluK2/GluK5 kainate receptors; test: Selectivity test in Xenopus oocytes: kainate receptors; assay type: cell-based, human; conditions: 20 μM; 100 μM glutamate (GluK2/K5: 100 μM AMPA)
[9] = tested on: GABA receptors (GABAA α1β2γ2S, GABAC ρ1); test: Selectivity test in Xenopus oocytes: GABA receptors; assay type: cell-based, rat; conditions: 20 μM; 100 μM GABA
[10] = biological target: T1, glycine receptors (α1) (Rattus norvegicus, UniProt P07727); test: Selectivity test in Xenopus oocytes: glycine receptors; assay type: cell-based; conditions: 20 μM; 100 μM glycine
T1 sequence (P07727 29-457): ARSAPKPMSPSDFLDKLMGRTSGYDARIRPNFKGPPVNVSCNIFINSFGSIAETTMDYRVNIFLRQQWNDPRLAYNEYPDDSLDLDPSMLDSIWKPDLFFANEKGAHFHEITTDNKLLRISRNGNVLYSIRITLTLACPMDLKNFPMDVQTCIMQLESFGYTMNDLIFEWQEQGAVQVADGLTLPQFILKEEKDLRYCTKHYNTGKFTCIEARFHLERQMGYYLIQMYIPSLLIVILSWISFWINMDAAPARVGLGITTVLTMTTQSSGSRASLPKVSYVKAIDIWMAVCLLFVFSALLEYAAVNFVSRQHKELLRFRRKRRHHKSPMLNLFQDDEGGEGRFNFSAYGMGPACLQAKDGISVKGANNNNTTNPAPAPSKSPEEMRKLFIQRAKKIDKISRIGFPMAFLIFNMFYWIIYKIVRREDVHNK

[11] = biological target: alpha7 nicotinic receptors (Rattus norvegicus, UniProt Q05941); test: Selectivity test in Xenopus oocytes: alpha7 nicotinic receptors; assay type: cell-based; conditions: 20 μM; 300 μM acetylcholine
[12] = biological target: muscle nicotinic receptors (α1β1δγ) (Rattus norvegicus, UniProt P18916+P25108+P25109+P25110); test: Selectivity test in Xenopus oocytes: muscle nicotinic receptors; assay type: cell-based; conditions: 20 μM; 1 μM acetylcholine
Procedure, shortened: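 Two-electrode voltage clamp on Xenopus oocytes 2–5 days after cRNA injection; muscle nAChR subunits were injected 1:1:1:1. Recorded at 23°C and −40 mV in HEPES/BaCl2 saline, pH 7.4. Test compound at 20 μM was co-applied with agonist. Response was given as percent of control, taking control as the mean of responses before and after compound exposure.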

[13] = biological target: α2β4 nicotinic receptors (Rattus norvegicus, UniProt P09483+P12390); test: Selectivity test in Xenopus oocytes: α2β4 nicotinic receptors; assay type: cell-based; conditions: 20 μM; 10 μM acetylcholine
[14] = biological target: T2, P2X receptors (human P2X2) (Homo sapiens, UniProt Q9UBL9); test: Selectivity test in Xenopus oocytes: purinergic receptors; assay type: cell-based; conditions: 20 μM; 9 μM ATP
T2 sequence (Q9UBL9 1-471): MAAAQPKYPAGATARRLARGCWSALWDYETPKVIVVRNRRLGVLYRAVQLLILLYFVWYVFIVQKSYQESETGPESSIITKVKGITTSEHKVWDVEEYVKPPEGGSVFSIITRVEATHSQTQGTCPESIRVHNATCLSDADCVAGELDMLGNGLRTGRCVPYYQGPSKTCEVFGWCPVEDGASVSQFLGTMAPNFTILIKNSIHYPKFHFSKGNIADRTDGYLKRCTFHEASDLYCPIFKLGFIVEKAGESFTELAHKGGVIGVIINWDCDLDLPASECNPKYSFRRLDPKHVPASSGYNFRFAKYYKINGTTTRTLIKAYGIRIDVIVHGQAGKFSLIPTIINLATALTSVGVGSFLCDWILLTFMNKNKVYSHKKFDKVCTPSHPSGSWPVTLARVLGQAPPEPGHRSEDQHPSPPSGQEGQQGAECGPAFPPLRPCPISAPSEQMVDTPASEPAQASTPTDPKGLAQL

[15] = biological target: native GluN1/GluN3A receptors (Mus musculus, UniProt A2AIR5); assay type: cell-based; conditions: 30 μM; 1 μM CGP-78608; 10 mM glycine puffs; mouse P8–15 slices
[16] = tested on: GluN1/GluN2 NMDA receptors; assay type: cell-based; conditions: 30 μM; 0.5 mM NMDA puffs; mouse P8–15 slices
[17] = biological target: GluN1/GluN3A channels (Mus musculus, UniProt A2AIR5); test: Nonstationary variance analysis of neuronal glycine-evoked current responses; assay type: cell-based; conditions: 30 μM; VHOLD −60 mV; n = 5
Procedure, shortened: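 Acute mouse hippocampal slices (P8–15), CA1 pyramidal cells, whole-cell at −60 mV, 32°C ACSF with gabazine, NBQX, DL-APV, strychnine and 1 μM CGP-78608. […] Compound at 30 μM or 0.15% DMSO bath-applied. Ten deactivation phases per condition at steady state, split into 50 segments, high-passed at 1 Hz. Variance–current fit gave unitary current; chord conductance assumed 0 mV reversal.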

[18] = tested on: GluN1/GluN3 receptors; conditions: ref Kvist et al., 2013a; cited from earlier work
[19] = tested on: GluN1; conditions: read-out: EC50 of glycine at GluN1; ref Grand et al., 2018; Kvist et al., 2013a; cited from earlier work
[20] = tested on: GluN3A; conditions: read-out: EC50 of glycine at GluN3A; ref Grand et al., 2018; Kvist et al., 2013a; cited from earlier work
[21] = 500 nM CGP-78608 plus 100 μM glycine

human GluN1^FA,TL/GluN3A receptors, sequence (Q8TCU5 24-1115, other chains not shown): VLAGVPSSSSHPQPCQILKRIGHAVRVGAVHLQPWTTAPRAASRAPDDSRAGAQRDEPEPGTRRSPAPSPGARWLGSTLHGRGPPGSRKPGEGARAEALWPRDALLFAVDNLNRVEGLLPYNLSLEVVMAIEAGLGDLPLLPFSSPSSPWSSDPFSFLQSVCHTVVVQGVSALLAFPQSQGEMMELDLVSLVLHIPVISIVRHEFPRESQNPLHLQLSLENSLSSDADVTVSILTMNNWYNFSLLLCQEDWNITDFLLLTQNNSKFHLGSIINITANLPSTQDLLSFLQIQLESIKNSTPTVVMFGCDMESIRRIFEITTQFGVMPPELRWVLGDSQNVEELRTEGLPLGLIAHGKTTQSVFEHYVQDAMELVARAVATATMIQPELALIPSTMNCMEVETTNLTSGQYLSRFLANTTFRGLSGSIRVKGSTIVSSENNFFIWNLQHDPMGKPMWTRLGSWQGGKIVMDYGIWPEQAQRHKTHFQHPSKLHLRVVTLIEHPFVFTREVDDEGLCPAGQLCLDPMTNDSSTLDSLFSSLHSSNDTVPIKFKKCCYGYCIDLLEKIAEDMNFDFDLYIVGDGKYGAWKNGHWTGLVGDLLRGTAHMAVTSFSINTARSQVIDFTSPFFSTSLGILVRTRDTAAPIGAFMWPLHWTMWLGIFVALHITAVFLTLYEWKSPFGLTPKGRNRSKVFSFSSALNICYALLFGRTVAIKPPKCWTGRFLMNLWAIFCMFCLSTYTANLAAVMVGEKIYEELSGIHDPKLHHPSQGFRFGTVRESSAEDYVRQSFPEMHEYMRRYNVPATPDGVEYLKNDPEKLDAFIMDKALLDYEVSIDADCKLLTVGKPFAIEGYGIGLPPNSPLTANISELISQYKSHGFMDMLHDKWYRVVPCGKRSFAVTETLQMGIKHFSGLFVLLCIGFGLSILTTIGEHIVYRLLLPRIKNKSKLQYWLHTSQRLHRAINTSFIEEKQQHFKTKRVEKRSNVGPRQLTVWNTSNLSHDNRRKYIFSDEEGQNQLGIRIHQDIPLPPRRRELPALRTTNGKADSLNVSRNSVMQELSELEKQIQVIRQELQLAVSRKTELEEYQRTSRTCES
human GluN1/GluN3A receptors, sequence (Q8TCU5 24-1115, other chains not shown): as above
rat GluN1/GluN3B receptors (rat GluN1–4a/GluN3B), sequence (Q8VHN2 25-1002, other chains not shown): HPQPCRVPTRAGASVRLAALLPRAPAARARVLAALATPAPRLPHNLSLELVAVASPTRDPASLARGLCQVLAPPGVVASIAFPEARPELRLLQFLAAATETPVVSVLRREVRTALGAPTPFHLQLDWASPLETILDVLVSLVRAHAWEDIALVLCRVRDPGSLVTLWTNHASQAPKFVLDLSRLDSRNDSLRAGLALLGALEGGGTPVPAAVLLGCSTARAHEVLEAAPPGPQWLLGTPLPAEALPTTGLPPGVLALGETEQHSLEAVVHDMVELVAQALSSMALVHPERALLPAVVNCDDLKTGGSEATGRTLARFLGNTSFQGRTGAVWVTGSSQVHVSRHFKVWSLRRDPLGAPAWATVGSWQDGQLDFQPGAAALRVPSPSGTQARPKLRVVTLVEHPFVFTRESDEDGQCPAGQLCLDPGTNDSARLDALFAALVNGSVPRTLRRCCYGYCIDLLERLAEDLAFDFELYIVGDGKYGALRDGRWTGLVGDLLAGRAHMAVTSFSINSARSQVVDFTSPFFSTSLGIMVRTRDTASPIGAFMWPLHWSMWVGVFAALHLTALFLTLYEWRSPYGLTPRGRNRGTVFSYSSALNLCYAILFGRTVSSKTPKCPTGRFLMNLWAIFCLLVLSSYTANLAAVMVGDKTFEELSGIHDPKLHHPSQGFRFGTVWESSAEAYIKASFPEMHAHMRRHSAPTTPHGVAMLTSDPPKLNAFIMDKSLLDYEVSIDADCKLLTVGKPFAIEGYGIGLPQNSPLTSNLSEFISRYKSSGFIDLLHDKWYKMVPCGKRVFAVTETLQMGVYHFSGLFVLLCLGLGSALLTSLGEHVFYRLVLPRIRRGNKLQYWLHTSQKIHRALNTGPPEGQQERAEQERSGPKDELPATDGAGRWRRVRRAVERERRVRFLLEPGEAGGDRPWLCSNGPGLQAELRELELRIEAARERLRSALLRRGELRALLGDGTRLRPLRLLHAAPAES
native GluN1/GluN3A receptors, sequence (A2AIR5 27-1135, other chains not shown): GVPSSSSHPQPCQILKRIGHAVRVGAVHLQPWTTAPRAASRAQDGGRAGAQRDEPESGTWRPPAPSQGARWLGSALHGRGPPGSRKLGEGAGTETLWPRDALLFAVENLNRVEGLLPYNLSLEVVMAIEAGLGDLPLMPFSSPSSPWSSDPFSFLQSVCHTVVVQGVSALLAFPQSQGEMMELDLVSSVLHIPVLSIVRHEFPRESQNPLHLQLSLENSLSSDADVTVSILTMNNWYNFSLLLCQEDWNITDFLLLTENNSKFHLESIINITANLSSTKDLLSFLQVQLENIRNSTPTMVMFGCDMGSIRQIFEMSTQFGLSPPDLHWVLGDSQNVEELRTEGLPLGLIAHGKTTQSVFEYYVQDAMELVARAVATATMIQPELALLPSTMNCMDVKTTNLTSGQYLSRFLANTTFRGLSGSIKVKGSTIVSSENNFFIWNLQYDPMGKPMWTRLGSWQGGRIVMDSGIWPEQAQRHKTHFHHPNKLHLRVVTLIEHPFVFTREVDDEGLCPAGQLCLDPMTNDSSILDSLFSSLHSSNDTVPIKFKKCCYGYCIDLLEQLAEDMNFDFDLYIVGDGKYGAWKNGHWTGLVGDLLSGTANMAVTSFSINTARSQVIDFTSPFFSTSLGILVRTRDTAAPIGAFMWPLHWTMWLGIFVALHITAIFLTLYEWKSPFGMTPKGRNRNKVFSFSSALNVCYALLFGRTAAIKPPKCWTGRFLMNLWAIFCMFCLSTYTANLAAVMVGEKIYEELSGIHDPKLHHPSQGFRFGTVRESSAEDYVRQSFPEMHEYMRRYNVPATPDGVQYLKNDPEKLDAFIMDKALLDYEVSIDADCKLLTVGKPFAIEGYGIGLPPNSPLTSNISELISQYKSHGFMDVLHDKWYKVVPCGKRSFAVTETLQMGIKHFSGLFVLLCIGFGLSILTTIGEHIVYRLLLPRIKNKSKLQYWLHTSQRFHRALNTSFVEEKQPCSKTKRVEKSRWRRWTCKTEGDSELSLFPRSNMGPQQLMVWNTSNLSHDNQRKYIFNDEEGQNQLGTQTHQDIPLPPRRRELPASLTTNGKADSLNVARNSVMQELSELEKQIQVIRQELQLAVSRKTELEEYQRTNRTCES
rat GluN1–4a^FA,TL/GluN3B receptors, sequence (Q8VHN2 25-1002, other chains not shown): as the sequence (Q8VHN2 25-1002, other chains not shown) above
α2β4 nicotinic receptors, sequence (P09483 31-630): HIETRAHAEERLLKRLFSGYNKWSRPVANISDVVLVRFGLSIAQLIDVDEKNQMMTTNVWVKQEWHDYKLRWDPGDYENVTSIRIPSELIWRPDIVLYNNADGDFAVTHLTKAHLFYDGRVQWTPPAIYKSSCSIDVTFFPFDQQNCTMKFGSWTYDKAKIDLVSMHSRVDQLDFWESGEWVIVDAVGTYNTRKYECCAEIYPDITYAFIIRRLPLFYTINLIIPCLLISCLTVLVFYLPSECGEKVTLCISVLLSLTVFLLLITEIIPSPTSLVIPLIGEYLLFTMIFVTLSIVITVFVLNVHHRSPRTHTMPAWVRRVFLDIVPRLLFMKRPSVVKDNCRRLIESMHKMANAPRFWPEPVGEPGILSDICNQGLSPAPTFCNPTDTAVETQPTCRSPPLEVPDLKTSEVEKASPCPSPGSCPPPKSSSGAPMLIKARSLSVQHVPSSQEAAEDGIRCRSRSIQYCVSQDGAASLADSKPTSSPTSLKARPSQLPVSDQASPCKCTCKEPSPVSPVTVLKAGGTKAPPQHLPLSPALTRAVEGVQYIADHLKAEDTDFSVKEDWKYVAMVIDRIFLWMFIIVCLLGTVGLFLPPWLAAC
α2β4 nicotinic receptors, sequence (P12390 25-500): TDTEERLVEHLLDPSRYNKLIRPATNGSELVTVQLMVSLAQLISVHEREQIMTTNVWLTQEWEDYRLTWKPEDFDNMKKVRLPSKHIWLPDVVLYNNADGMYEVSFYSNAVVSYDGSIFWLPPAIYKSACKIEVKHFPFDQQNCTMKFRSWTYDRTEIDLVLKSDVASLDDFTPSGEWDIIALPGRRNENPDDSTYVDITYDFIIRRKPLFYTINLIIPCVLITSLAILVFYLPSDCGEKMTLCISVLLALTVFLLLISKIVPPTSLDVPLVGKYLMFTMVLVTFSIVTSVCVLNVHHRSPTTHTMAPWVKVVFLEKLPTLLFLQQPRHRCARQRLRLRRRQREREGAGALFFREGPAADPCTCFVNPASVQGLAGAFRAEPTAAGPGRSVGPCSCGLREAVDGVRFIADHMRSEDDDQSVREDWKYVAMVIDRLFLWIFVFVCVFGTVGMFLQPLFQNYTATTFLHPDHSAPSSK
alpha7 nicotinic receptors, sequence (Q05941 23-502): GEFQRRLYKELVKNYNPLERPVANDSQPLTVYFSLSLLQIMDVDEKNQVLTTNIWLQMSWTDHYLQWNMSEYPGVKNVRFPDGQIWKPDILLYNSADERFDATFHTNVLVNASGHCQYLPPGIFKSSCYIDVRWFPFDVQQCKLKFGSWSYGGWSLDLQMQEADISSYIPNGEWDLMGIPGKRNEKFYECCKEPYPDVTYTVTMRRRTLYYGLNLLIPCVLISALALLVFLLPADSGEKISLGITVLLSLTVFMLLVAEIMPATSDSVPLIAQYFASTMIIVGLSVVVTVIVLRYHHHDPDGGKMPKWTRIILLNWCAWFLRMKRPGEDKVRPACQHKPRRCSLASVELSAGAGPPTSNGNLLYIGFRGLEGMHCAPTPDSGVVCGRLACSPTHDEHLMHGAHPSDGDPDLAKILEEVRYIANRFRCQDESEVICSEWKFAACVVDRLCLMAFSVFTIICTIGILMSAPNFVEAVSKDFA
GluN1/GluN3A channels, sequence (A2AIR5 27-1135, other chains not shown): as the sequence (A2AIR5 27-1135, other chains not shown) above

In the case of C[C@@H](NCc1cc(Br)cc2[nH]c(=O)c(=O)[nH]c12)P(=O)(O)O.Cl [CGP-78608, [(1 S)-1-[[(7-bromo-1,2,3,4-tetrahydro-2,3-dioxo-5-quinoxalinyl)methyl]amino]ethyl]phosph onic acid hydrochloride], the “effect on activation of GluN1/GluN3 receptors” value [1] is listed as “can dramatically enhance activation of GluN1/GluN3 receptors”.
For COc1ccc(OCC(c2ccc(OC)cc2)N2Cc3ccccc3C2=O)cc1 (stereo not shown) [EU1180–438, 2-(2-(4-methoxyphenoxy)-1-(4-methoxyphenyl)ethyl)isoindolin-1-one], the “response in the presence of compound, % of control” value ([2]; 10 μM EU1180–438, 1 mM glycine) was 29 ± 4.2 % of control, the “dependence of inhibition on glycine concentration” value ([2]; 10 μM EU1180–438, 1 mM vs 3 mM glycine) was “not altered by increasing glycine concentration” and the “response in the presence of compound, % of control” value ([2]; 10 μM EU1180–438, 3 mM glycine) was 29 ± 4.2 % of control. For the same molecule, the IC50 ([2]; IC50, pH 6.8) was 4.2 µM, the IC50 ([2]; IC50, pH 7.4, 1 mM glycine, holding potential −40 mV, mean of individual fits) was 3.5 µM and the “% Inhibition (fitted maximum at saturating test compound)” value ([2]; pH 6.8) was 72%. The “% Inhibition (fitted maximum at saturating test compound)” value ([2]; pH 7.4, 1 mM glycine, −40 mV) was 82%, the “Slope (Hill slope, Fig. 1C)” value ([2]; responses activated by 1000 μM glycine) was 1.3 and the “Slope (Hill slope, Fig. 1D)” value [3, 21] was 1.5. The “minimum (residual current at saturating concentration, Fig. 1D)” value [3, 21] was 15%, the “% Inhibition (fitted maximum at saturating test compound)” value ([3]; pH 7.4, 0.5 μM CGP-78608) was 85% and the “Slope (Hill slope, Fig. 1D)” value [4, 21] was 1.5. The “minimum (residual current at saturating concentration, Fig. 1D)” value [4, 21] was 7%, the “% Inhibition (fitted maximum at saturating test compound)” value ([4]; pH 7.4, 0.5 μM CGP-78608) was 93% and the IC50 [5] was 5.2 µM. For the same molecule, the “% inhibition at saturating concentrations determined from the fitted curve” value ([5]; data not shown) was 82%, the “activity at GluN1/GluN2 NMDA receptors” value ([6]; 20 μM, 100 μM glutamate/100 μM glycine) was “virtually no activity” and the “activity at recombinant GluN1/GluN2 NMDA receptors (library screen)” value ([6]; screen) was “no detectable activity”. The “activity at AMPA receptors” value [7] was “virtually no activity”, the “activity at kainate receptors” value [8] was “virtually no activity” and the “activity at GABA receptors” value [9] was “virtually no activity”. The “activity at glycine receptors” value [10] was “virtually no activity”, the “activity at alpha7 nicotinic receptors” value [11] was “virtually no activity” and the “activity at muscle nicotinic receptors” value [12] was “modestly inhibited”. For the same molecule, the “activity at α2β4 nicotinic receptors” value [13] was “modestly inhibited”, the “activity at P2X receptors” value [14] was “inactive” and the “effect on glycine-activated responses of native GluN1/GluN3A receptors” value [15] was “inhibited significantly; also recorded: strong inhibition”. For the same molecule, the “effect on NMDA-activated responses mediated by GluN1/GluN2 NMDA receptors” value [16] was “does not affect current responses; also recorded: not modulated” and the “average chord conductance of GluN1/GluN3A channels in the presence of compound” value [17] was 6.3 ± 0.90 pS.
For O=C(O)c1cc(C(=O)c2ccc(Cl)cc2Cl)c[nH]1 [TK30], the “preference for GluN1/GluN3 over GluN1/GluN2 receptors” value [18] is listed as 5- to 10 fold.
For O=c1[nH]c2nonc2nc1O [TK80], the “preference for GluN1/GluN3 over GluN1/GluN2 receptors” value [18] is given as 5- to 10 fold.
For NCC(=O)O [glycine], the EC50 [19] is listed as […] and the EC50 [20] is listed as 10 to 60 µM.
